This is an account of results in ChEMBL document CHEMBL1122226, “6-Aryl-4,5-dihydro-3(2H)-pyridazinones. A new class of compounds with platelet aggregation inhibiting and hypotensive activities” (J Med Chem, 1983).

In brackets after ≈: the same amount, converted by molar mass.

For assay [1], the species on record is Homo sapiens. The assay is described as follows: In vitro inhibition of ADP-induced human platelet aggregation. Format: functional. Conditions: Homo sapiens; read-out: EC50. A digest of the protocol: (§1)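 Human venous blood citrated with 10% v/v sodium citrate (3.8%); platelet-rich plasma spun at 300g, 10 min, 4 °C, used within 2 h. Compound in Me2SO (1% final) preincubated 10 min at room temperature; aggregation triggered by collagen 0.02 mg/mL final or ADP 0.85 μg/mL final; maximum rate read in Born aggregometer. EC50 from log dose–effect regression with 95% confidence limits.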

The test system of assay [2] is Rattus norvegicus. The assay is described as follows: In vitro hypotensive activity in anesthetized rats after intraperitoneal administration. Conditions: ip, in the assay text read “In vivo” for “In vitro”. Format: functional. The procedure, abridged:
(§2)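 Male Sprague-Dawley rats, 230-280 g, urethane-anesthetized (ip); carotid arterial pressure recorded continuously by pressure transducer. Compounds given ip at 2 mL/kg. ED20, dose lowering mean carotid pressure by 20%, from log dose–effect regression; dihydralazine as reference.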

Assay [3] deals with Rattus norvegicus. Nature of the assay: Ex vivo inhibition of collagen-induced rat platelet aggregation after peroral administration. In kind it is functional. Conditions: po. The procedure, abridged:
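Male Sprague-Dawley rats, 200-250 g, dosed orally, three rats per dose. Blood drawn by heart puncture under ether 1 h post-dose; platelet-rich plasma prepared by centrifugation; aggregation induced with collagen 0.02 mg/mL final, maximum rate read in Born aggregometer.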

The nature of assay [4]: In vitro inhibition of collagen induced aggregation of human plateles and the ratio of ED33 to EC50 was reported. In kind it is functional. A digest of the protocol: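 Ratio of oral ED33 (male Sprague-Dawley rats, 3 per dose, blood taken 1 h post-dose, collagen-triggered aggregation) to in vitro EC50 (human citrated platelet-rich plasma, 10 min room-temperature preincubation in 1% Me2SO, collagen 0.02 mg/mL final, regression-derived).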

The subject of assay [5] is Rattus norvegicus. The assay is described as follows: Activity relative to dihydralazine for in vitro hypotensive activity in anesthetized rats. Format: functional. Conditions: in the assay text read “in vivo” for “in vitro”. The procedure, abridged: as §2
For assay [6], the species on record is Rattus norvegicus. The assay is described as follows: Relative activity in rats based on acetylsalicylic acid. In kind it is functional.
For assay [7], the species on record is Homo sapiens. Nature of the assay: In vitro inhibition of collagen-induced human platelet aggregation. In kind it is functional, organism-based. The procedure, abridged: as §1
Assay [8] is filed under the species Homo sapiens. Nature of the assay: Relative activity (compared to acetylsalicylic acid) for in vitro inhibition of collagen-induced human platelet aggregation. Format: functional.

As for `CC(Br)C(=O)Nc1ccc(C2=NNC(=O)CC2C)cc1` (stereo not given), in the assay filed under Homo sapiens [1], the EC50 (as a rule, the midpoint of the concentration-response curve) was determined as 0.26 µg/mL (≈ 0.769 µM). This compound showed an ED20 with Rattus norvegicus [2] of 0.4 mg/kg. The compound also displayed an ED33 in the assay on Rattus norvegicus [3] of 8.18 mg/kg. The Ratio in assay [4] worked out at 14.1. Further, the Relative activity is listed as 0.85 with Rattus norvegicus [5] and 28.5 in the assay listed under Rattus norvegicus [6].
`CC1CC(c2ccc(NC(=O)CCl)cc2)=NNC1=O` (stereo not given): the EC50 in the assay filed under Homo sapiens [1] was 21.9 µg/mL (≈ 78.3 µM); in the assay filed under Homo sapiens [7] (Homo sapiens, read-out: EC50) it was 6.31 µg/mL (≈ 22.6 µM). The Relative activity in the assay listed under Homo sapiens [8] is reported as 78; in the assay with Rattus norvegicus [5] it was under 0.34. In the assay on Rattus norvegicus [2], this compound came in with an ED20 of over 1 mg/kg.
For `CC1CC(=O)NN=C1c1ccc(NC(=O)CCl)cc1` (stereo not given), the EC50 in the assay listed under Homo sapiens [1] was 0.15 µg/mL (≈ 0.536 µM). The same compound gave an ED20 in the assay on Rattus norvegicus [2] of 0.15 mg/kg. This compound also yielded an ED33 in the assay with Rattus norvegicus [3] of 12.2 mg/kg. In addition, the Ratio in assay [4] came out at 111. Besides, the Relative activity with Rattus norvegicus [5] was determined as 2.25; in the assay listed under Rattus norvegicus [6] it was 19.1.
On to `CC(Cl)C(=O)Nc1ccc(C2=NNC(=O)C(C)C2)cc1` (stereo not given), for which the EC50 in the assay filed under Homo sapiens [1] is 32.9 µg/mL (≈ 112 µM); in the assay filed under Homo sapiens [7] (Homo sapiens, read-out: EC50), 33.8 µg/mL (≈ 115 µM). The Relative activity in the assay listed under Homo sapiens [8] is reported as 15; in the assay on Rattus norvegicus [5], under 0.34. In the assay with Rattus norvegicus [2], this compound yielded an ED20 of over 1 mg/kg.
With `COc1ccc2c(c1)c(CC(=O)O)c(C)n2C(=O)c1ccc(Cl)cc1` [INDOMETHACIN], the EC50 in the assay filed under Homo sapiens [7] turned out to be 200 µg/mL (≈ 559 µM). The compound further came in with a Relative activity in the assay filed under Homo sapiens [8] of 2.47.
`CCC(Cl)C(=O)Nc1ccc(C2=NNC(=O)CC2)cc1` (stereo not given): the half-maximal effective concentration (EC50) in the assay filed under Homo sapiens [1] turned out to be 1.47 µg/mL (≈ 5 µM); in the assay listed under Homo sapiens [7] (Homo sapiens, read-out: EC50) it was 3.16 µg/mL (≈ 10.8 µM). The Relative activity in the assay filed under Homo sapiens [8] was 156; with Rattus norvegicus [5], 0.91. In the assay with Rattus norvegicus [2], this compound had an ED20 of 0.37 mg/kg.
As to `C=CCNCC(=O)Nc1ccc(C2=NNC(=O)CC2)cc1.Cl`, the EC50 in the assay filed under Homo sapiens [1] was about 21.5 µg/mL; in the assay filed under Homo sapiens [7] (Homo sapiens, read-out: EC50) it was about 4.64 µg/mL. In addition, the figures for the Relative activity in the assay listed under Homo sapiens [8] and with Rattus norvegicus [5] were about 107 and under 0.34, respectively. This compound gave an ED20 with Rattus norvegicus [2] of over 1 mg/kg.
The corresponding values for `Nc1ccc(C2=NNC(=O)CC2)cc1` are 46.4 µg/mL (≈ 245 µM), 14.8 µg/mL (≈ 78.2 µM), 33, 1.88 and 0.18 mg/kg.
Turning to `CC1CC(=O)NN=C1c1ccc(NC(=O)C(C)(C)Br)cc1` (stereo not given), the EC50 in the assay filed under Homo sapiens [1] worked out at 0.33 µg/mL (≈ 0.937 µM). Further, the ED20 in the assay on Rattus norvegicus [2] came to 2.93 mg/kg. In the assay on Rattus norvegicus [3], the ED33 is 3.49 mg/kg. In assay [4], the Ratio came out at 3.9. Besides, the results for the Relative activity in the assay with Rattus norvegicus [5] and in the assay filed under Rattus norvegicus [6] were 0.12 and 66.8, respectively.
In the case of `CC(C)(CCl)C(=O)Nc1ccc(C2=NNC(=O)CC2)cc1`, the EC50 in the assay filed under Homo sapiens [1] is 11.4 µg/mL (≈ 37 µM); in the assay filed under Homo sapiens [7] (Homo sapiens, read-out: EC50) it was 9.24 µg/mL (≈ 30 µM). Besides, the Relative activity in the assay listed under Homo sapiens [8] is given as 54; with Rattus norvegicus [5] it was under 0.34. This compound also yielded an ED20 in the assay on Rattus norvegicus [2] of over 1 mg/kg.
Turning to `Nc1cccc(C2=NNC(=O)CC2)c1`, the EC50 is over 46.4 µg/mL in the assay filed under Homo sapiens [1] and over 46.4 µg/mL in the assay filed under Homo sapiens [7] (Homo sapiens, read-out: EC50). Also, the values for the Relative activity in the assay filed under Homo sapiens [8] and in the assay on Rattus norvegicus [5] were under 11 and under 0.34, respectively. Moreover, the ED20 in the assay on Rattus norvegicus [2] is over 1 mg/kg.
For the compound `O=C1CCC(c2ccc(NC(=O)CCCCl)cc2)=NN1`, the EC50 was over 46.4 µg/mL in the assay listed under Homo sapiens [1] and over 46.4 µg/mL in the assay filed under Homo sapiens [7] (Homo sapiens, read-out: EC50). Besides, the Relative activity in the assay filed under Homo sapiens [8] is on record as under 11; with Rattus norvegicus [5] it was under 0.34. The ED20 with Rattus norvegicus [2] is over 1 mg/kg.
Compound `CC(=O)Oc1ccccc1C(=O)O` [ASPIRIN] showed an EC50 in the assay filed under Homo sapiens [7] of 494 µg/mL (≈ 2740 µM). Moreover, the Relative activity in the assay listed under Homo sapiens [8] and in the assay on Rattus norvegicus [5] was 1 in each case. In the assay on Rattus norvegicus [3], this compound showed an ED33 of 233 mg/kg. Moreover, the Ratio in assay [4] was 0.47.
Take `O=CNc1ccc(C2=NNC(=O)CC2)cc1`: the EC50 was 3.74 µg/mL (≈ 17.2 µM) in the assay listed under Homo sapiens [1] and 5.27 µg/mL (≈ 24.3 µM) in the assay filed under Homo sapiens [7] (Homo sapiens, read-out: EC50). Moreover, the Relative activity in the assay filed under Homo sapiens [8] amounted to 94; with Rattus norvegicus [5], 1.06. In the assay with Rattus norvegicus [2], this compound came in with an ED20 of 0.32 mg/kg.
Turning to `CC(=O)Nc1ccc(C2=NNC(=O)CC2)cc1`, the EC50 in the assay listed under Homo sapiens [1] turned out to be 1 µg/mL (≈ 4.32 µM); in the assay filed under Homo sapiens [7] (Homo sapiens, read-out: EC50), 1.09 µg/mL (≈ 4.71 µM). Besides, the Relative activity is reported as 453 in the assay listed under Homo sapiens [8] and 1.69 in the assay with Rattus norvegicus [5]. The same compound displayed an ED20 with Rattus norvegicus [2] of 0.2 mg/kg.
Taken in the same sequence, the figures for `C[N+]1(CC(=O)Nc2ccc(C3=NNC(=O)CC3)cc2)CCCC1.[Cl-]` were over 46.4 µg/mL, over 46.4 µg/mL, under 11, under 0.34 and over 1 mg/kg.
For the compound `CN1N=C(c2ccc(NC(=O)CCl)cc2)CCC1=O`, the EC50 in the assay listed under Homo sapiens [1] is over 46.4 µg/mL; in the assay listed under Homo sapiens [7] (Homo sapiens, read-out: EC50), over 46.4 µg/mL. Further, the Relative activity in the assay filed under Homo sapiens [8] is given as under 11; in the assay on Rattus norvegicus [5] it was under 0.34. For the same compound, the ED20 with Rattus norvegicus [2] was over 1 mg/kg.
